The values that follow come from article PMC6253716 (Chemical Science, 2018).

In general, IC50 refers to the point on the concentration scale where inhibition reaches its midpoint. As a reminder, the EC50 is the concentration needed to bring the measured effect to its halfway point.

Like-named read-outs stand apart in the source and are kept apart here.

The target in experiment [1] is T1, ERK2 (Homo sapiens, UniProt P28482). As to the kind of experiment: ERK2 bioassay. It is filed as biochemical.
T1 sequence (P28482 whole entry): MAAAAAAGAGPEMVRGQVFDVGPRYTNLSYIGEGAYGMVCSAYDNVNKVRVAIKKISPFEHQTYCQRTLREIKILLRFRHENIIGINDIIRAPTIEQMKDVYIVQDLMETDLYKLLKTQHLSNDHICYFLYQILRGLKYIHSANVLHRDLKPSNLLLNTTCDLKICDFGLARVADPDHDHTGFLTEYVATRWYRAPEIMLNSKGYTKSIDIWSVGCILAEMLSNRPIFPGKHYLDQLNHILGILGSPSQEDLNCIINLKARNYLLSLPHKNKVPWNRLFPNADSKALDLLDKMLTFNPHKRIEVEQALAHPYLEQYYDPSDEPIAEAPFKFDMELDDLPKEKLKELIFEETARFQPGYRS
In experiment [2] the test system is pRSK in HCT116 cells. As to the kind of experiment: Quantification of pRSK by MSD, HCT116. It is filed as cell-based. The settings on record: for IC50: Homo sapiens, read-out: Pharmacodynamic IC50 (pRSK). In a few lines: (§1)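 Lysis was 20 min at RT. Lysate was captured 3 h at RT on anti-pRSK-coated MSD plates, detected with sulfo-tag anti-RSK antibody for 1 h, and read electrochemiluminescently. IC50 came from a sigmoidal dose–response fit.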

In experiment [3] the test system is HCT116 KRAS mutant colorectal cells. The experiment in a line: Cell proliferation assay. The settings on record: Homo sapiens, HCT-116, 96 h, read-out: Anti-proliferative IC50 HCT116. It is filed as cell-based. Put shortly:
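Cells were kept in DMEM + 10% FBS at 37 °C, 5% CO2. 5 × 10^3 cells were seeded one day before treatment. Compound was given in 0.1% (v/v) DMSO for 96 h, then viability was read with Alamar Blue. IC50 came from a sigmoidal dose–response fit.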

Experiment [4] deals with ERK1/2. The settings on record: published data for the untagged compound; cited from earlier work.
For experiment [5], the system named is pRSK in A375 cells. As to the kind of experiment: Quantification of pRSK by MSD, A375. It is filed as cell-based. The settings on record: Homo sapiens, read-out: Pharmacodynamic IC50 (pRSK). In a few lines: as §1
The target in experiment [6] is T1, ERK2. The experiment in a line: ITDR-CETSA in HCT116 cells, ERK2. It is filed as cell-based.
Experiment [7] has as its target T2, ERK1 (Homo sapiens, UniProt P27361). The experiment in a line: ITDR-CETSA in HCT116 cells, ERK1. It is filed as cell-based.
Experiment [8] has as its target T2, ERK1. As to the kind of experiment: In-cell ERK1/2 pull down in competition with SCH-TCO, ERK1. It is filed as cell-based.
Experiment [9] relates to ERK1/2. As to the kind of experiment: In-lysate ERK1/2 pull down in competition with TCO-GDC-2. It is filed as binding. The settings on record: HCT116 lysates; for Target engagement EC50 with TCO-GDC-2 probe (in words): apparently exaggerated.
For experiment [10], the system named is ERK1/2. As to the kind of experiment: In-lysate ERK1/2 pull down in competition with SCH-TCO. It is filed as binding. The settings on record: cell lysates.
In experiment [11] the test system is ERK1/2. The experiment in a line: CETSA melting curves. It is filed as cell-based. The settings on record: HCT116 cells and lysates; 10 μM inhibitor. Put shortly:
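HCT116 cells in McCoy's 5A at 3 × 10^6 cells per mL got DMSO or 10 μM inhibitor for 1 h at 37 °C. Lysate arm: TG lysis buffer lysate with 10 μM inhibitor for 15 min at RT. Samples were heated 3 min at 12 temperatures (37–70 °C) and lysed by 3 freeze–thaw cycles. Soluble fraction (20 000g, 20 min) was immunoblotted for total ERK1/2 and quantified by densitometry into melting curves.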

For experiment [12], the target named is T1, ERK2. As to the kind of experiment: In-cell ERK1/2 pull down in competition with SCH-TCO, ERK2. It is filed as cell-based.

T2 sequence (P27361 whole entry): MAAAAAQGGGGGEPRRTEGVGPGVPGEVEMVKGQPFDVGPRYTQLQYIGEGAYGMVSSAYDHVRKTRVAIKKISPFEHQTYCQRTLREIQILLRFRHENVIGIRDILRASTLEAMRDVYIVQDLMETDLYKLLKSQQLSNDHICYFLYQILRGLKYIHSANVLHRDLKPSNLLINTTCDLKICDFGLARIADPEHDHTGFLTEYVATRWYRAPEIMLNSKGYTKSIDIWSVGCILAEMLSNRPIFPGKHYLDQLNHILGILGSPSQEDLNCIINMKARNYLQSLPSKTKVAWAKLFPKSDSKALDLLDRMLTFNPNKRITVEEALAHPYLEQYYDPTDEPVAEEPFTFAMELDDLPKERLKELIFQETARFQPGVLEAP

On to Biotin-PEG4-tetrazine [Biotin-PEG4-Tz], for which the “Inhibition of ERK2 (in words)” value in experiment [1] was “does not appreciably inhibit ERK2”. Moreover, the half-maximal inhibitory concentration (IC50) in [1] (read-out: Bioassay IC50, geometric means) stood at 8.1 µM.
`O=C(Nc1ccc2[nH]nc(-c3ccncc3)c2c1)[C@@H]1CCN(CC(=O)N2CCN(c3ccc(-c4ncccn4)cc3)CC2)C1` [SCH772984]: the 50% inhibitory concentration (IC50) came out at 9 nM in experiment [2] (HCT-116, 2 h); 6 nM in experiment [2] (HCT-116, 7 h); 50 nM in experiment [3]; 20 nM in [5] (A-375, 2 h); 20 nM in experiment [5] (A-375, 7 h). Also, the “t1/2 (off-rate, published data)” value in experiment [4] was 25 to 80 min. The “Difference between engagement of ERK1 and ERK2” value in [6] (ITDR-CETSA in HCT116 cells, higher affinity for ERK2) is listed as 4 fold. Further, the half-maximal effective concentration (EC50) stood at 63 nM in [7] and 16 nM in experiment [8].
As to `Cn1nccc1Nc1nccc(-c2ccn([C@H](CO)c3ccc(Cl)c(F)c3)c(=O)c2)n1` [GDC-0994], the 50% inhibitory concentration (IC50) was found to be 140 nM in experiment [2] (HCT-116, 2 h); 110 nM in experiment [2] (HCT-116, 7 h); 1000 nM in experiment [3]; 170 nM in experiment [5] (A-375, 2 h); 130 nM in [5] (A-375, 7 h). Further, the “Difference between EC50 in competition with TCO-GDC-2 as compared with SCH-TCO” value in experiment [9] was about 2 fold. The “Target engagement EC50 with TCO-GDC-2 probe (in words)” value in experiment [9] is recorded as “low nanomolar range”. Besides, the “Difference between EC50 in A375 and HCT116 lysates” value in [10] is on record as 2-3 fold.
Consider `Cn1nccc1Nc1nccc(-c2cc3c(s2)C(C)(C)N(CCN2CCOCC2)C3=O)n1` [LY3214996], for which the “Suppression of pRSK” value in [2] (HCT116 cells) is on record as “failed to show convincing suppression of pRSK”. In [9], the “Difference between EC50 in competition with TCO-GDC-2 as compared with SCH-TCO” value is given as about 2 fold. For the same compound, the “Target engagement EC50 with TCO-GDC-2 probe (in words)” value in [9] is “low nanomolar range”. Besides, the 50% inhibitory concentration (IC50) in [3] worked out at 480 nM; in [5] (A-375, 4 h), 2100 nM. Moreover, in [11], the “Effect on CETSA melting curves of ERK1/2 relative to DMSO control” value is on record as “temperature shift in the melting curves”. Moreover, the concentration for a half-maximal effect (EC50) in experiment [6] was found to be 330 nM; in experiment [7], 300 nM; in experiment [12], 770 nM; in experiment [8] it was 670 nM. Further, the “Bioassay % @ 0.003 μM” value in experiment [1] (at 0.003 μM) was 62% @ 0.003 μM (2).
